Test results from ChEMBL document CHEMBL4024799, “Synthesis and Biological Characterization of Aryl Uracil Inhibitors of Hepatitis C Virus NS5B Polymerase: Discovery of ABT-072, a trans-Stilbene Analog with Good Oral Bioavailability” (J Med Chem, 2018).
pEC50, pIC50: −log10 of the molar value. ≈ marks a conversion by molar mass, not a printed value.

Experiments:
[1] = Stability in human liver microsomes assessed as parent compound remaining after 30 mins; type: ADME, microsome; settings: read-out: Stability
In short: (§1)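 Compound incubated 30 min with human or rat liver microsomes; percent of parent compound remaining reported.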

[2] = AUC in Sprague-Dawley rat at 5 mg/kg, po; type: ADME, organism-based; settings: in vivo
In short: (§2)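 Sprague-Dawley rats, n = 3 per experiment; solution in DMSO:PEG400 (1:9, v/v) given IV or oral; 5 mg/kg for both routes, and 30 mg/kg oral; plasma t1/2, Vss, clearance, Cmax, AUC and F% determined.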

[3] = Aqueous solubility of the compound at pH 7.2; type: physicochemical; settings: buffer
Hepatitis C virus [4] = experiment: Antiviral activity against HCV genotype 1b Con1 infected in human HuH7 cells harboring HCV subgenomic bicistronic replicon after 3 days in presence of 40% human plasma by luciferase reporter gene assay; type: functional, cell-based, Hepacivirus hominis; settings: genotype 1b Con1, Huh-7, 72 h
In short: (§3)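 Subgenomic genotype 1a (H77) or 1b (Con1) replicons carrying firefly luciferase, transfected into Huh-7 cells. Replication inhibition was read as luciferase level in cell lysate on a luminometer and reported as EC50. Runs were done without human plasma or with 40% human plasma added, to assess inhibitor–protein binding.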

[5] = Stability in rat liver microsomes assessed as parent compound remaining after 30 mins; type: ADME, microsome; settings: read-out: Stability; in short: as §1
[6] = Inhibition of HCV genotype 1a H77 NS5B RNA dependent RNA polymerase assessed as reduction in [3H]UTP incorporation in to RNA preincubated for 15 mins followed by [3H]UTP addition measured after 3 hrs by microbeta scintillation counting method; set-up: species or system Hepatitis C virus (isolate H77)
In short: (§4)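 NS5B polymerase from genotype 1a (H77) or 1b (BK); formation of RNA product measured as 3H-UTP incorporation by scintillation counting; IC50 calculated with a standard IC50 equation.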

[7] = Inhibition of HCV genotype 1b BK NS5B RNA dependent RNA polymerase assessed as reduction in [3H]UTP incorporation in to RNA preincubated for 15 mins followed by [3H]UTP addition measured after 3 hrs by microbeta scintillation counting method; set-up: species or system Hepatitis C virus (isolate BK); in short: as §4
[8] = Passive permeability of the compound by PAMPA; type: physicochemical; settings: read-out: permeability
Hepatitis C virus [9] = experiment: Antiviral activity against HCV genotype 1b Con1 infected in human HuH7 cells harboring HCV subgenomic bicistronic replicon after 3 days by luciferase reporter gene assay; type: functional, cell-based, Hepacivirus hominis; settings: genotype 1b Con1, Huh-7, 72 h; in short: as §3
[10] = Plasma clearance in Sprague-Dawley rat at 5 mg/kg, iv; type: ADME, organism-based; in short: as §2
[11] = Cmax in Sprague-Dawley rat at 5 mg/kg, po; type: ADME, organism-based; set-up: dose 5 mg/kg, route oral; settings: in vivo; in short: as §2
[12] = Half life in Sprague-Dawley rat at 5 mg/kg, po; type: ADME, organism-based; settings: in vivo; in short: as §2
[13] = Oral bioavailability in Sprague-Dawley rat at 5 mg/kg; type: ADME, organism-based; settings: in vivo; in short: as §2
Hepatitis C virus [14] = experiment: Antiviral activity against HCV genotype 1a H77 infected in human HuH7 cells harboring HCV subgenomic bicistronic replicon after 3 days by luciferase reporter gene assay; type: functional, cell-based, Hepacivirus hominis; settings: genotype 1a H77, Huh-7, 72 h; in short: as §3
Hepatitis C virus [15] = experiment: Antiviral activity against HCV genotype 1a H77 infected in human HuH7 cells harboring HCV subgenomic bicistronic replicon after 3 days in presence of 40% human plasma by luciferase reporter gene assay; type: functional, cell-based, Hepacivirus hominis; settings: genotype 1a H77, Huh-7, 72 h; in short: as §3
Rattus norvegicus = experiment: Time at which plasma concentration stays above HCV genotype 1b Con1 replicon EC50 in Sprague-Dawley rat at 5 mg/kg, po
[16] = Plasma concentration in Sprague-Dawley rat at 5 mg/kg, po up to 8 hrs; type: ADME, organism-based; in short: as §2
[17] = Ratio of plasma concentration in Sprague-Dawley rat at 5 mg/kg, po to EC50 for HCV genotype 1b Con1 infected in human HuH7 cells harboring HCV subgenomic bicistronic replicon

| Structure (SMILES) | remaining at 0.5 h [1] [%] | AUC [2] [ng·h/mL] | solubility ([3]; read-out: solubility) [µM] | pEC50 (Hepatitis C virus [4]) | remaining at 0.5 h [5] [%] | pIC50 [6] | pIC50 [7] | Papp [8] [×10⁻⁶ cm/s] | pEC50 (Hepatitis C virus [9]) | clearance [10] [mL/min/kg] | Cmax [11] [ng/mL] | half-life [12] [h] | bioavailability [13] [%] | pEC50 (Hepatitis C virus [14]) | solubility [3] [µM] | pEC50 (Hepatitis C virus [15]) | Time (Rattus norvegicus) [h] | concentration at 8 h [16] [nM] | Ratio [17] |
| --- | --- | --- | --- | --- | --- | --- | --- | --- | --- | --- | --- | --- | --- | --- | --- | --- | --- | --- | --- |
| COc1c(C(=O)Nc2ccc(NS(C)(=O)=O)cc2)cc(N2CCC(=O)NC2=O)cc1C(C)(C)C | > 85 | 50 | < 1.5 | 7.66 | > 85 | 7.97 | 7.66 | 0.25 | 7.72 | 25 | – | – | – | – | – | – | – | – | – |
| COc1c(COc2ccc(NS(C)(=O)=O)cc2)cc(N2CCC(=O)NC2=O)cc1C(C)(C)C | > 85 | – | 3 (≈ 1.43 µg/mL) | 6.49 | 80 | 7.00 | 6.78 | 7.47 | 7.28 | – | – | – | – | – | – | – | – | – | – |
| COc1c(CNc2ccc(NS(C)(=O)=O)cc2)cc(N2CCC(=O)NC2=O)cc1C(C)(C)C | 67 | – | 90.8 (≈ 43.1 µg/mL) | – | 58 | 7.10 | 6.57 | 0.41 | 6.28 | – | – | – | – | – | – | – | – | – | – |
| COc1c(NC(=O)c2ccc(NS(C)(=O)=O)cc2)cc(N2CCC(=O)NC2=O)cc1C(C)(C)C | > 85 | – | 32.8 (≈ 16 µg/mL) | 7.68 | > 85 | 8.06 | 7.34 | 0.22 | 7.54 | – | – | – | – | – | – | – | – | – | – |
| COc1c(CCc2ccc(NS(C)(=O)=O)cc2)cc(N2CCC(=O)NC2=O)cc1C(C)(C)C | 2.5 | – | 18.8 (≈ 8.9 µg/mL) | 7.04 | 1.6 | 7.58 | 7.39 | 4.06 | 7.41 | – | – | – | – | – | – | – | – | – | – |
| COc1c(C#Cc2ccc(NS(C)(=O)=O)cc2)cc(N2CCC(=O)NC2=O)cc1C(C)(C)C | 35.8 | 350 | 2.3 (≈ 1.08 µg/mL) | 7.53 | 50 | 8.96 | 8.52 | 0.83 | 8.41 | 31.7 | 60 | 3 | 14 | – | – | – | – | – | – |
| COc1c(/C=C/c2ccc(NS(C)(=O)=O)cc2)cc(-n2cc(F)c(=O)[nH]c2=O)cc1C(C)(C)C | – | 3120 | 15.5 (≈ 7.56 µg/mL) | 7.23 | – | – | – | – | 8.02 | 14.2 | – | 3.7 | 52 | 7.05 | – | – | – | – | – |
| COc1c(/C=C/c2ccc(NS(C)(=O)=O)cc2)cc(N2CCC(=O)NC2=O)cc1C(C)(C)C | 48.1 | 1520 | – | 8.51 | 33.5 | 9.52 | 9.15 | 0.92 | 8.96 | 10.7 | 260 | 2.3 | 18 | 8.51 | 10.3 (≈ 4.86 µg/mL) | 7.30 | 8 | > 200 | >60 |
| COc1c(C(=O)N(C)c2ccc(NS(C)(=O)=O)cc2)cc(N2CCC(=O)NC2=O)cc1C(C)(C)C | 64 | – | > 50 | – | 83 | 6.85 | 6.56 | 0.25 | 5.81 | – | – | – | – | – | – | – | – | – | – |
| COc1c(/C=C(\C)c2ccc([N+](=O)[O-])cc2)cc(N2CCC(=O)NC2=O)cc1C(C)(C)C | 18.5 | – | < 2 | 7.08 | 36.5 | 8.31 | 7.78 | 0.58 | 7.91 | – | – | – | – | – | – | – | – | – | – |
| COc1c(/C=C/c2ccc(NS(C)(=O)=O)c(F)c2)cc(-n2ccc(=O)[nH]c2=O)cc1C(C)(C)C | – | 10400 | 15.5 (≈ 7.56 µg/mL) | 8.28 | – | – | – | – | 8.68 | 6.33 | – | 3.7 | 76 | 7.86 | – | – | – | – | – |
| COc1c(C2CC2c2ccc(NS(C)(=O)=O)cc2)cc(N2CCC(=O)NC2=O)cc1C(C)(C)C (stereo unspecified) | 26.5 | – | 18.8 (≈ 9.13 µg/mL) | 6.37 | 32.3 | 6.57 | 6.29 | 2.8 | 7.25 | – | – | – | – | – | – | – | – | – | – |
